Reference: ChEMBL document CHEMBL1955770, “Inhibition of S/G2 phase CDK4 reduces mitotic fidelity” (J Biol Chem, 2006)

What was measured:
[1] = molecular target: Membrane-associated tyrosine- and threonine-specific cdc2-inhibitory kinase (Homo sapiens) (UniProt Q99640); experiment: Inhibition of PKMYT1 at 1 uM
[2] = molecular target: Cytoplasmic tyrosine-protein kinase BMX (Homo sapiens) (UniProt P51813); experiment: Inhibition of BMX at 1 uM
Outline: (§1)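 Competition binding screen across a kinase panel with compound at 1 μM. Read-out is % competition. Kinases not hit at this concentration were scored '<50'. No Kd was determined for hits.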

[3] = molecular target: Mitogen-activated protein kinase 9 (Homo sapiens) (UniProt P45984); experiment: Inhibition of JNK2 at 1 uM
[4] = molecular target: Serine/threonine-protein kinase PAK 6 (Homo sapiens) (UniProt Q9NQU5); experiment: Inhibition of PAK6 at 1 uM
[5] = molecular target: Serine/threonine-protein kinase MARK2 (Homo sapiens) (UniProt Q7KZI7); experiment: Inhibition of MARK2 at 1 uM
[6] = molecular target: Serine/threonine-protein kinase 4 (Homo sapiens) (UniProt Q13043); experiment: Inhibition of STK4 at 1 uM
[7] = molecular target: Calcium/calmodulin-dependent protein kinase type 1G (Homo sapiens) (UniProt Q96NX5); experiment: Inhibition of CAMK1G at 1 uM; outline: as §1
[8] = molecular target: Serine/threonine-protein kinase 10 (Homo sapiens) (UniProt O94804); experiment: Inhibition of STK10 at 1 uM
[9] = molecular target: Proto-oncogene tyrosine-protein kinase Src (Homo sapiens, UniProt P12931); experiment: Inhibition of SRC at 1 uM
[10] = molecular target: Calcium/calmodulin-dependent protein kinase kinase 2 (Homo sapiens) (UniProt Q96RR4); experiment: Inhibition of CAMKK2 at 1 uM
[11] = molecular target: Serine/threonine-protein kinase 17A (Homo sapiens) (UniProt Q9UEE5); experiment: Inhibition of STK17A at 1 uM
[12] = molecular target: Receptor tyrosine-protein kinase erbB-2 (Homo sapiens) (UniProt P04626); experiment: Inhibition of ERBB2 at 1 uM
[13] = molecular target: Fibroblast growth factor receptor 3 (Homo sapiens) (UniProt P22607); experiment: Inhibition of FGFR3 at 1 uM
[14] = molecular target: Serine/threonine-protein kinase 3 (Homo sapiens) (UniProt Q13188); experiment: Inhibition of STK3 at 1 uM
[15] = molecular target: Serine/threonine-protein kinase pim-2 (Homo sapiens) (UniProt Q9P1W9); experiment: Inhibition of PIM2 at 1 uM
[16] = molecular target: Fibroblast growth factor receptor 1 (Homo sapiens) (UniProt P11362); experiment: Inhibition of FGFR1 at 1 uM
[17] = molecular target: Insulin receptor (Homo sapiens, UniProt P06213); experiment: Inhibition of INSR at 1 uM
[18] = molecular target: Death-associated protein kinase 2 (Homo sapiens) (UniProt Q9UIK4); experiment: Inhibition of DAPK2 at 1 uM
[19] = molecular target: Protein-tyrosine kinase 6 (Homo sapiens) (UniProt Q13882); experiment: Inhibition of PTK6 at 1 uM
[20] = molecular target: cAMP-dependent protein kinase catalytic subunit alpha (Homo sapiens) (UniProt P17612); experiment: Inhibition of PKA catalytic subunit alpha at 1 uM
[21] = molecular target: Tyrosine-protein kinase Lck (Homo sapiens, UniProt P06239); experiment: Inhibition of LCK at 1 uM
[22] = molecular target: Ribosomal protein S6 kinase alpha-3 (Homo sapiens) (UniProt P51812); experiment: Inhibition of RPS6KA3 Kin.Dom.1 at 1 uM
[23] = molecular target: Mitogen-activated protein kinase 11 (Homo sapiens) (UniProt Q15759); experiment: Inhibition of p38-beta at 1 uM
[24] = molecular target: Receptor-interacting serine/threonine-protein kinase 2 (Homo sapiens) (UniProt O43353); experiment: Inhibition of RIPK2 at 1 uM
[25] = molecular target: Dual specificity protein kinase TTK (Homo sapiens) (UniProt P33981); experiment: Inhibition of TTK at 1 uM
[26] = molecular target: Dual specificity protein kinase CLK3 (Homo sapiens) (UniProt P49761); experiment: Inhibition of CLK3 at 1 uM
[27] = molecular target: Mast/stem cell growth factor receptor Kit (Homo sapiens) (UniProt P10721); experiment: Inhibition of KIT at 1 uM
[28] = molecular target: Platelet-derived growth factor receptor beta (Homo sapiens) (UniProt P09619); experiment: Inhibition of PDGFRB at 1 uM
[29] = molecular target: Dual specificity protein kinase CLK1 (Homo sapiens) (UniProt P49759); experiment: Inhibition of CLK1 at 1 uM
[30] = molecular target: 5'-AMP-activated protein kinase catalytic subunit alpha-1 (Homo sapiens) (UniProt Q13131); experiment: Inhibition of AMPK-alpha1 at 1 uM; outline: as §1
[31] = molecular target: Cyclin-dependent kinase 5 (Homo sapiens) (UniProt Q00535); experiment: Inhibition of CDK5 at 1 uM
[32] = molecular target: MAP kinase-interacting serine/threonine-protein kinase 2 (Homo sapiens) (UniProt Q9HBH9); experiment: Inhibition of MKNK2 at 1 uM
[33] = molecular target: Serine/threonine-protein kinase 36 (Homo sapiens) (UniProt Q9NRP7); experiment: Inhibition of STK36 at 1 uM
[34] = molecular target: Ephrin type-A receptor 6 (Homo sapiens) (UniProt Q9UF33); experiment: Inhibition of EPHA6 at 1 uM
[35] = molecular target: Ephrin type-B receptor 1 (Homo sapiens) (UniProt P54762); experiment: Inhibition of EPHB1 at 1 uM
[36] = system: Serine/threonine-protein kinase B-raf (Homo sapiens), P15056 [V600E]; experiment: Inhibition of BRAF(V600E) at 1 uM; outline: as §1
[37] = molecular target: Ribosomal protein S6 kinase alpha-2 (Homo sapiens) (UniProt Q15349); experiment: Inhibition of RPS6KA2 Kin.Dom. 1 at 1 uM
[38] = molecular target: Protein-tyrosine kinase 2-beta (Homo sapiens) (UniProt Q14289); experiment: Inhibition of PTK2B at 1 uM
[39] = system: HCT-116; experiment: Cell cycle arrest in Rb-competent human HCT116 cells assessed as reduction in S phase after 24 hrs using BrdUrd staining by FACS analysis; type: functional, cell-based; settings: HCT-116, 24 h
Outline: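 Asynchronous HCT-116 cells treated 24 h with increasing inhibitor doses, then given a 30-min BrdUrd pulse before harvest. Percentage of BrdUrd-positive cells measured by FACS; IC50 taken as the dose reducing S phase to 50% of control.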

[40] = molecular target: Ephrin type-A receptor 7 (Homo sapiens) (UniProt Q15375); experiment: Inhibition of EPHA7 at 1 uM
[41] = molecular target: Epidermal growth factor receptor (Homo sapiens) (UniProt P00533); experiment: Inhibition of EGFR at 1 uM
[42] = molecular target: Tyrosine-protein kinase JAK1 (Homo sapiens) (UniProt P23458); experiment: Inhibition of JAK1(Kin.Dom.1) at 1 uM
[43] = molecular target: Mitogen-activated protein kinase 1 (Homo sapiens) (UniProt P28482); experiment: Inhibition of ERK2 at 1 uM
[44] = molecular target: Myotonin-protein kinase (Homo sapiens) (UniProt Q09013); experiment: Inhibition of DMPK at 1 uM

Sequence of Dual specificity protein kinase CLK3 (Homo sapiens) (P49761 whole entry, looked up): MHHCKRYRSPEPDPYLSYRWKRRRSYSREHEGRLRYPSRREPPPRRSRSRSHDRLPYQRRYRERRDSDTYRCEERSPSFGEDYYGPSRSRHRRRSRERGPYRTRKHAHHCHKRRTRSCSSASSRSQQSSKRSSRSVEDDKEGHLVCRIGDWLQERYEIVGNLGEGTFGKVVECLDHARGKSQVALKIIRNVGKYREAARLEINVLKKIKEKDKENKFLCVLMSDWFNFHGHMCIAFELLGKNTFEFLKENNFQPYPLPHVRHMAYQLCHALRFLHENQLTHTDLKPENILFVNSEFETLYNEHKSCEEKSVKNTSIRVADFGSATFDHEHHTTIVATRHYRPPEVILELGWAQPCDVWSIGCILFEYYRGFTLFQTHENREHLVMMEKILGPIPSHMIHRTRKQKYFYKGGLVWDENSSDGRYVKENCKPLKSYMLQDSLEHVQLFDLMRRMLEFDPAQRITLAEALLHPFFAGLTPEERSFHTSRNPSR
Sequence of 5'-AMP-activated protein kinase catalytic subunit alpha-1 (Homo sapiens) (Q13131 whole entry, looked up): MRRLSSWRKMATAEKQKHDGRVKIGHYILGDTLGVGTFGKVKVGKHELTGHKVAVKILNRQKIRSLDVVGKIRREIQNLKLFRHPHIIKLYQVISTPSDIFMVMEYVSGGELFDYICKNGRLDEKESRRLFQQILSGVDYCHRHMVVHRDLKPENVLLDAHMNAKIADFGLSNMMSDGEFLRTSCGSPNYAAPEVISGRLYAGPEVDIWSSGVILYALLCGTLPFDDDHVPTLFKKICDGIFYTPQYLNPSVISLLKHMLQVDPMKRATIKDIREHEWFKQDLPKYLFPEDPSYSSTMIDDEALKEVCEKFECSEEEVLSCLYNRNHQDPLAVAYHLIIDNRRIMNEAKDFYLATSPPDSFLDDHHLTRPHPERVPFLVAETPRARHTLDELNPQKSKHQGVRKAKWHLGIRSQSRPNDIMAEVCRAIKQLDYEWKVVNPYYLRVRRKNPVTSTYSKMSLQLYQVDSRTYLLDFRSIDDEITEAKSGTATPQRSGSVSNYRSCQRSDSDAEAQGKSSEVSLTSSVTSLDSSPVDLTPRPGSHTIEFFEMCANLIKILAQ
Sequence of Proto-oncogene tyrosine-protein kinase Src (P12931 2-536 limits assumed): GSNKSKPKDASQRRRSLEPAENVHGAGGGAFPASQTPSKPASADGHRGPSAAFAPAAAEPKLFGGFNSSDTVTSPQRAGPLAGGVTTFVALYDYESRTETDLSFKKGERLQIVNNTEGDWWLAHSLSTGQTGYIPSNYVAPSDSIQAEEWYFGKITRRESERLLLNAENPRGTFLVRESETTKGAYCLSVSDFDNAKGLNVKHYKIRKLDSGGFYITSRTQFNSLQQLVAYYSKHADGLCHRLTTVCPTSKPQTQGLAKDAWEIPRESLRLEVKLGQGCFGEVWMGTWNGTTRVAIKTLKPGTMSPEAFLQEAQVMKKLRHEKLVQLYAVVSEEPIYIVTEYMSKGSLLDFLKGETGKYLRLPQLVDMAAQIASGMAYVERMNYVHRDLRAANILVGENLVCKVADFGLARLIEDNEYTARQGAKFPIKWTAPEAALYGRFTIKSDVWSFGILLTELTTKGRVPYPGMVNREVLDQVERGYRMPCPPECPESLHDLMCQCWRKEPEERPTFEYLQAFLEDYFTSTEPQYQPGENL
Sequence of Tyrosine-protein kinase Lck (P06239 2-509 limits assumed): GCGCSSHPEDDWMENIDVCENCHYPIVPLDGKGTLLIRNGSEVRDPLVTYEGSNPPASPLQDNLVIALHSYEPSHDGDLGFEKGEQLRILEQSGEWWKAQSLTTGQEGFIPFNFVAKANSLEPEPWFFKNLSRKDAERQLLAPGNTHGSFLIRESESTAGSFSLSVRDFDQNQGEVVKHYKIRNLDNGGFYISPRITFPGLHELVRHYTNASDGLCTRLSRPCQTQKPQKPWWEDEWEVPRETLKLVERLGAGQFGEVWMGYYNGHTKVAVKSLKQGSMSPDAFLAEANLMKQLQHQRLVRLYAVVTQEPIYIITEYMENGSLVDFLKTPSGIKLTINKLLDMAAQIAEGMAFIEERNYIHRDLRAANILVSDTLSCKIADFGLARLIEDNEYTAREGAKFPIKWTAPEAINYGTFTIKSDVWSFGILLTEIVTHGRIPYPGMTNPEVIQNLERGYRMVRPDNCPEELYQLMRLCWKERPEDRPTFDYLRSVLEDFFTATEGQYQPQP
Sequence of Fibroblast growth factor receptor 3 (Homo sapiens) (P22607 23-806 limits assumed): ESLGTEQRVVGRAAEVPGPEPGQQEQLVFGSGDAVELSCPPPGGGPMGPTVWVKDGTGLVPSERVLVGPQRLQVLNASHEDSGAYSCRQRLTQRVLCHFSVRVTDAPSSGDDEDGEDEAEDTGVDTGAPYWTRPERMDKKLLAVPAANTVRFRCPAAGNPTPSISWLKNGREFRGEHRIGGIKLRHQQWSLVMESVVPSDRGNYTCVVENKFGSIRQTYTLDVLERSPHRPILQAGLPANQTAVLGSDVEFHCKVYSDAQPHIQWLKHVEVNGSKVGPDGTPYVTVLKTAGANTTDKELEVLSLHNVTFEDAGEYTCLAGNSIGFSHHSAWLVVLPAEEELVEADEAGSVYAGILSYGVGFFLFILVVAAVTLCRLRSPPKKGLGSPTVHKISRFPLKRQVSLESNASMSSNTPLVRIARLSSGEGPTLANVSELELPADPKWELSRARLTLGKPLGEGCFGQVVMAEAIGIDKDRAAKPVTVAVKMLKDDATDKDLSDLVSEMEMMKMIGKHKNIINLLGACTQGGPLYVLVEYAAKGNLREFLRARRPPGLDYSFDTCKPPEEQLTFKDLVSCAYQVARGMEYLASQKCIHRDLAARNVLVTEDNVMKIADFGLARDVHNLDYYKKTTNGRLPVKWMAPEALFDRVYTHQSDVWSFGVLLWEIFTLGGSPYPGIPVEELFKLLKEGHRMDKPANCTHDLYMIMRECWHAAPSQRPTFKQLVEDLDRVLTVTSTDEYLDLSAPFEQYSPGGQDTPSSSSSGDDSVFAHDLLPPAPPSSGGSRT
Sequence of Mitogen-activated protein kinase 11 (Homo sapiens) (Q15759 whole entry): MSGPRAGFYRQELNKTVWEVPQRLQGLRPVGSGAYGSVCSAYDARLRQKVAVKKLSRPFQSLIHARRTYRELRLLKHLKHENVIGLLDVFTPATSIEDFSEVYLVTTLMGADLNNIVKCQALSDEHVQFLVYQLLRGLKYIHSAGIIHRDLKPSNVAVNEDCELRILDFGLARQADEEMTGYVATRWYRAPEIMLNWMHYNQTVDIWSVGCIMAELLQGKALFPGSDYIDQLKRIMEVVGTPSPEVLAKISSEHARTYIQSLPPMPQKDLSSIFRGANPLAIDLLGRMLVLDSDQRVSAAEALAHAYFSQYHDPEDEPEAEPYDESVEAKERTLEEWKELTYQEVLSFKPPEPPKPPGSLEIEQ
Sequence of Receptor tyrosine-protein kinase erbB-2 (Homo sapiens) (P04626 whole entry): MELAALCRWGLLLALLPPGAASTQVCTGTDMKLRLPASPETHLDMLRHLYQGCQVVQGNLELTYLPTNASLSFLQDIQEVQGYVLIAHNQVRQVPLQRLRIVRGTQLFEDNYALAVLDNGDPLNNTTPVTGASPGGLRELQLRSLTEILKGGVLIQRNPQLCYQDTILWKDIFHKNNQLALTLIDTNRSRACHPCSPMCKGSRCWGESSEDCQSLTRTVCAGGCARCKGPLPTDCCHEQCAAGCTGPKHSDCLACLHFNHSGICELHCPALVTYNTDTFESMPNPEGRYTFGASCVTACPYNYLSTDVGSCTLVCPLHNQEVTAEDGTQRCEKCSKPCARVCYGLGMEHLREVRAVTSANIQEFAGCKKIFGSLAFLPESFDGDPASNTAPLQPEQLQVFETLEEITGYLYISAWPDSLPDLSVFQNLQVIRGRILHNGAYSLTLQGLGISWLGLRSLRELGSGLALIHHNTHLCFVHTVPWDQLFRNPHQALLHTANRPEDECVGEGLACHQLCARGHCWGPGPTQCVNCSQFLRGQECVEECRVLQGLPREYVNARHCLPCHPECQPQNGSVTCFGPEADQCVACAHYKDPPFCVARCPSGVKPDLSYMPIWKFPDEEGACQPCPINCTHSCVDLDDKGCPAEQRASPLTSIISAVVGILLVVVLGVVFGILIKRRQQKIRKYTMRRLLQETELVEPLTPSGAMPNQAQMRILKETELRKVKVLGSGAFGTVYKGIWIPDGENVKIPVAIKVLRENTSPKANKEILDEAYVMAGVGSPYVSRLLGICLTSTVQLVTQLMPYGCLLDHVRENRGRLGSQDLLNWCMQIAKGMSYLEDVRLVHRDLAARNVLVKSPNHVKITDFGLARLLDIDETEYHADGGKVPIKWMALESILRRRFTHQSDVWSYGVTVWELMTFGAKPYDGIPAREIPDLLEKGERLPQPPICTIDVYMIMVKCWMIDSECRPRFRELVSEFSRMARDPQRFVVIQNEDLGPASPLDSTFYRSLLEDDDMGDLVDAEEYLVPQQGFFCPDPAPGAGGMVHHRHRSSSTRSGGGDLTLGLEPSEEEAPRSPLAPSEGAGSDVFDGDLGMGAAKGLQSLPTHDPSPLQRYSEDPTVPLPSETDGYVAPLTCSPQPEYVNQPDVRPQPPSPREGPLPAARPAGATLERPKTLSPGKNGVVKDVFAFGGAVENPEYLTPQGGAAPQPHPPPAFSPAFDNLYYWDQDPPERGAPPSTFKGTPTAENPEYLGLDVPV
Sequence of Membrane-associated tyrosine- and threonine-specific cdc2-inhibitory kinase (Homo sapiens) (Q99640 whole entry): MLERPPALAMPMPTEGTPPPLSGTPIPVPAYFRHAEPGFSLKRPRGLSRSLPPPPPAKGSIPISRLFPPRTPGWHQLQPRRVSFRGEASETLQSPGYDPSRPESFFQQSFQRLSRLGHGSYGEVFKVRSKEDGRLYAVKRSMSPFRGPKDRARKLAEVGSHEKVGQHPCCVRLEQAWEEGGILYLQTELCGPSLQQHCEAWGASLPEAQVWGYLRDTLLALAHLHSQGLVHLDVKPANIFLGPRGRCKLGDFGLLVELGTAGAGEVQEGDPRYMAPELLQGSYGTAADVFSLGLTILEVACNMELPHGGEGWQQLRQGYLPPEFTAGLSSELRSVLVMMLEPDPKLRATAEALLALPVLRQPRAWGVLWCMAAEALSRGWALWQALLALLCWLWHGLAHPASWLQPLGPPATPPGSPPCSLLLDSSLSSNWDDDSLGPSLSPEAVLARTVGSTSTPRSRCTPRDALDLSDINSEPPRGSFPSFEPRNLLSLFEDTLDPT

CN1CCN(c2ccc(Nc3nc(N)c(C(=O)c4ccc5c(c4)OCCO5)s3)cc2)CC1
3.9 µM: IC50 [39]
< 50%: inhibition [1] | inhibition [2] | inhibition [3] | inhibition [4] | inhibition [5] | inhibition [6] | inhibition [7] | inhibition [8] | inhibition [9] | inhibition [10] | inhibition [12] | inhibition [13] | inhibition [14] | inhibition [15] | inhibition [16] | inhibition [17] | inhibition [18] | inhibition [19] | inhibition [20] | inhibition [21] | inhibition [22] | inhibition [23] | inhibition [24] | inhibition [27] | inhibition [28] | inhibition [30] | inhibition [31] | inhibition [32] | inhibition [34] | inhibition [35] | inhibition [36] | inhibition [37] | inhibition [38] | inhibition [40] | inhibition [41] | inhibition [43] | inhibition [44]
94%: inhibition [42]
86%: inhibition [33]
78%: inhibition [25]
100%: inhibition [29]
89%: inhibition [11] | inhibition [26]
6.1 µM: IC90 [39]
